ChEMBL document CHEMBL4219184, “Design, synthesis, and biological evaluation of new B-RafV600E kinase inhibitors” (Bioorg Med Chem, 2018)
The source made the active and inactive calls. The rule behind the calls is not given here.

Tests used:
[1] = target: Serine/threonine-protein kinase B-raf (Mus musculus, UniProt P28028, V600E); test: Inhibition of mouse full length GST-tagged BRAF V600E mutant using recombinant human full length N-terminal His-tagged MEK1 as substrate preincubated for 1 hr followed by substrate addition measured after 25 mins by Nu-page gel-based phosphor screen analysis
HCT-116 = test: Antiproliferative activity against wild type BRAF expressing human HCT116 cells after 48 hrs by MTT assay; format: functional, cell-based; conditions: HCT-116, 48 h
How it was run: (§1)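 MTT assay. Cells seeded at 10^4 per well in 96-well plates and left 24 h. Compounds then added at 0.01, 0.1, 1, 10 and 100 µM for 48 h. IC50 values calculated from the viability data.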

HT-29 = test: Antiproliferative activity against human HT-29 cells harboring BRAF V600E mutant after 48 hrs by MTT assay; format: functional, cell-based; conditions: HT-29, 48 h; how it was run: as §1
[2] = Antiproliferative activity against wild type BRAF expressing human WM1361 cells after 48 hrs by MTT assay; format: functional; conditions: WM1361, 48 h; how it was run: as §1
A-375 [3] = test: Antiproliferative activity against human A375 cells harboring BRAF V600E mutant after 48 hrs by MTT assay; format: functional, cell-based; conditions: A-375, 48 h; how it was run: as §1
A-375 [4] = test: Induction of apoptosis in human A375 cells assessed as late apoptotic cells at 1 uM after 24 hrs by Annexin V-FITC/propidium iodide double staining-based flow cytometry (reference value: 2.36%); format: functional
[5] = target: T1, Serine/threonine-protein kinase B-raf (Homo sapiens, UniProt P15056); test: Inhibition of wild type BRAF in human WM1361 cells assessed as reduction in MEK phosphorylation at 0.5 uM by Western blot analysis; format: cell-based
How it was run: (§2)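 Cells in 6-well plates were lysed in RIPA with PMSF on ice for 30 min and cleared at 12,000 g, 4 °C. Protein was measured by BCA, run on SDS-PAGE and moved to PVDF. Blots were blocked in 5% milk/TBST, given primary antibodies (1:500–1:1000) overnight at 4 °C, then HRP secondaries (1:5000–1:10000) for 1 h. Bands were detected by ECL.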

A-375 [6] = test: Induction of apoptosis in human A375 cells assessed as late apoptotic cells at 2 uM after 24 hrs by Annexin V-FITC/propidium iodide double staining-based flow cytometry (reference value: 2.36%); format: functional
[7] = system: Serine/threonine-protein kinase B-raf (Homo sapiens), P15056 [V600E]; test: Inhibition of BRAF V600E mutant in human A375 cells assessed as reduction in ERK phosphorylation by Western blot analysis; format: cell-based; how it was run: as §2
[8] = system: Serine/threonine-protein kinase B-raf (Homo sapiens), P15056 [V600E]; test: Inhibition of BRAF V600E mutant in human A375 cells assessed as reduction in MEK phosphorylation by Western blot analysis; format: cell-based; how it was run: as §2
[9] = target: T1, Serine/threonine-protein kinase B-raf; test: Induction of wild type BRAF activation in human WM1361 cells assessed as increase in MEK phosphorylation up to 0.15 uM by Western blot analysis; format: cell-based; how it was run: as §2
A-375 [10] = test: Induction of apoptosis in human A375 cells assessed as viable cells at 4 uM after 24 hrs by Annexin V-FITC/propidium iodide double staining-based flow cytometry (reference value: 96.2%); format: functional; conditions: A-375, 24 h, read-out: Activity
A-375 [11] = test: Induction of apoptosis in human A375 cells assessed as late apoptotic cells at 4 uM after 24 hrs by Annexin V-FITC/propidium iodide double staining-based flow cytometry (reference value: 2.36%); format: functional
A-375 [12] = test: Effect on total MEK protein levels in human A375 cells at 0.05 to 5 uM by Western blot analysis; format: ADME, cell-based; conditions: a-375, 5 µM; how it was run: as §2
A-375 [13] = test: Induction of apoptosis in human A375 cells assessed as necrotic cells at 4 uM after 24 hrs by Annexin V-FITC/propidium iodide double staining-based flow cytometry (reference value: 0.227%); format: functional
A-375 [14] = test: Induction of apoptosis in human A375 cells assessed as viable cells at 2 uM after 24 hrs by Annexin V-FITC/propidium iodide double staining-based flow cytometry (reference value: 96.2%); format: functional; conditions: A-375, 24 h, read-out: Activity
A-375 [15] = test: Induction of apoptosis in human A375 cells assessed as early apoptotic cells at 1 uM after 24 hrs by Annexin V-FITC/propidium iodide double staining-based flow cytometry (reference value: 1.19%); format: functional
[16] = target: T1, Serine/threonine-protein kinase B-raf; test: Inhibition of wild type BRAF in human WM1361 cells assessed as reduction in ERK phosphorylation at 0.5 uM by Western blot analysis; format: cell-based; how it was run: as §2
A-375 [17] = test: Induction of apoptosis in human A375 cells assessed as necrotic cells at 1 uM after 24 hrs by Annexin V-FITC/propidium iodide double staining-based flow cytometry (reference value: 0.227%); format: functional
[18] = target: T1, Serine/threonine-protein kinase B-raf; test: Induction of wild type BRAF activation in human WM1361 cells assessed as increase in ERK phosphorylation up to 0.15 uM by Western blot analysis; format: cell-based; how it was run: as §2
A-375 [19] = test: Induction of apoptosis in human A375 cells after 24 hrs by Annexin V-FITC/propidium iodide double staining-based flow cytometry; format: functional, cell-based
A-375 [20] = test: Induction of apoptosis in human A375 cells assessed as early apoptotic cells at 2 uM after 24 hrs by Annexin V-FITC/propidium iodide double staining-based flow cytometry (reference value: 1.19%); format: functional
A-375 [21] = test: Effect on total ERK protein levels in human A375 cells at 0.05 to 5 uM by Western blot analysis; format: ADME, cell-based; conditions: a-375, 5 µM; how it was run: as §2
A-375 [22] = test: Induction of apoptosis in human A375 cells assessed as early apoptotic cells at 4 uM after 24 hrs by Annexin V-FITC/propidium iodide double staining-based flow cytometry (reference value: 1.19%); format: functional
A-375 [23] = test: Induction of apoptosis in human A375 cells assessed as viable cells at 1 uM after 24 hrs by Annexin V-FITC/propidium iodide double staining-based flow cytometry (reference value: 96.2%); format: functional; conditions: A-375, 24 h, read-out: Activity
A-375 [24] = test: Induction of apoptosis in human A375 cells assessed as necrotic cells at 2 uM after 24 hrs by Annexin V-FITC/propidium iodide double staining-based flow cytometry (reference value: 0.227%); format: functional

T1 sequence (P15056 whole entry): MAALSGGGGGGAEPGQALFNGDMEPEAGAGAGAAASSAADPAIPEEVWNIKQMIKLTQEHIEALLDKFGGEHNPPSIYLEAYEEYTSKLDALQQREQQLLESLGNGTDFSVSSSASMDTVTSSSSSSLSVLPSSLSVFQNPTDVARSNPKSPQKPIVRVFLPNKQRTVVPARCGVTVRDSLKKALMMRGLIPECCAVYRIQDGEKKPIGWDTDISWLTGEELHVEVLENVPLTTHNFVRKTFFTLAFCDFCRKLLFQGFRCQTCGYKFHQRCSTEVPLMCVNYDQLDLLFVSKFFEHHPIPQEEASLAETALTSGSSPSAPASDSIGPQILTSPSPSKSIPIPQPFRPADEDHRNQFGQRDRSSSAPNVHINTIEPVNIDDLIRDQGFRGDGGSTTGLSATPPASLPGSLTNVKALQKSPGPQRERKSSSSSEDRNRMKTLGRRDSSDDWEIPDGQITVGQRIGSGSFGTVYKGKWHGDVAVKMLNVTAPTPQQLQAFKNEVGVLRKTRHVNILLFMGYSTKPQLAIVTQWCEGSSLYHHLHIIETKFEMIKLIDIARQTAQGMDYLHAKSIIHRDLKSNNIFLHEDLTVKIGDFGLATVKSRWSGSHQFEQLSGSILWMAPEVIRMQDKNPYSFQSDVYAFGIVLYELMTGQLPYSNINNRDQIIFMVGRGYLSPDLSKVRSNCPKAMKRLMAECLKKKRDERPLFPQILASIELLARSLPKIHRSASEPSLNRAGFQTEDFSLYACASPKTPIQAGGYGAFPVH
Serine/threonine-protein kinase B-raf (Mus musculus, UniProt P28028, V600E), sequence (P28028 whole entry, looked up, stated change not applied): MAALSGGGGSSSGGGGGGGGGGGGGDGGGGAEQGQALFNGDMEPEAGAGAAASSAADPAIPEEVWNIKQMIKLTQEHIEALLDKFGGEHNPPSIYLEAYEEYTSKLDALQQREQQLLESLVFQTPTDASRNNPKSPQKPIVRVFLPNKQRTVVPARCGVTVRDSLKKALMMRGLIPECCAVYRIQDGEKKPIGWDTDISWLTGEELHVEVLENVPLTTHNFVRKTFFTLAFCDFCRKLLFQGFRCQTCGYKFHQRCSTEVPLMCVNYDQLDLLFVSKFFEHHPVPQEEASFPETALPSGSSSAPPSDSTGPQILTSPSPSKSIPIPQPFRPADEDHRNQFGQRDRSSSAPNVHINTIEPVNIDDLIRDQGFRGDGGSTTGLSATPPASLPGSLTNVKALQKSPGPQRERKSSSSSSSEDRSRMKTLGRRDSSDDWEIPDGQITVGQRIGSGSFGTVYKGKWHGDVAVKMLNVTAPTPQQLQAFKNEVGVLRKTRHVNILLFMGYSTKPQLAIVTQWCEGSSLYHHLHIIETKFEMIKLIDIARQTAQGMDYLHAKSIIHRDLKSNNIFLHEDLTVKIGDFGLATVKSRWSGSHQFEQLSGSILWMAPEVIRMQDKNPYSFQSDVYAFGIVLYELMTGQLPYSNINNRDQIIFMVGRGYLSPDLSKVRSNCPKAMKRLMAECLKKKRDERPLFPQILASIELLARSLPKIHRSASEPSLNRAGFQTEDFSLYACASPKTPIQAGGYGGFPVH
Serine/threonine-protein kinase B-raf (Homo sapiens), P15056 [V600E], sequence (P15056 whole entry V600E): as the sequence (P15056 whole entry) above, with V600E counted along it

O=C(Nc1cccc(C(=O)Nc2ccc3[nH]ncc3c2)c1)c1cccc(F)c1
IC50 [1]: 8.71 µM
IC50 (HCT-116): 20.5 µM
IC50 (HT-29): 19.2 µM
IC50 [2]: 38.4 µM
IC50 (A-375 [3]): 12.2 µM

CC(C)(C)c1ccc(C(=O)Nc2cccc(C(=O)Nc3ccc4[nH]ncc4c3)c2)cc1
IC50 [1]: 0.75 µM
IC50 (HCT-116): 26.2 µM
IC50 (HT-29): 10.9 µM
IC50 [2]: 18.4 µM
IC50 (A-375 [3]): 2.85 µM

O=C(Nc1cccc(C(=O)Nc2ccc3[nH]ccc3c2)c1)c1ccc(Cl)cc1
IC50 [1]: 2.61 µM
IC50 (HCT-116): 22.3 µM
IC50 (HT-29): 11.1 µM
IC50 [2]: 19.6 µM
IC50 (A-375 [3]): 6.72 µM

O=C(Nc1cccc(C(=O)Nc2ccc3[nH]ncc3c2)c1)c1ccccc1
IC50 [1]: 5.22 µM
IC50 (HCT-116): 30.9 µM
IC50 (HT-29): 16.1 µM
IC50 [2]: 35.1 µM
IC50 (A-375 [3]): 9.12 µM

O=C(Nc1ccc2[nH]ncc2c1)c1cccc(NC(=O)c2cc(Cl)ccn2)c1
IC50 [1]: 1.14 µM
IC50 (HCT-116): 19.7 µM
IC50 (HT-29): 8.99 µM
IC50 [2]: 16.2 µM
IC50 (A-375 [3]): 4.56 µM

O=C(Nc1cccc(C(=O)Nc2ccc3[nH]ncc3c2)c1)c1ccc(Br)cc1
IC50 [1]: 2.78 µM
IC50 (HCT-116): 29.2 µM
IC50 (HT-29): 14.4 µM
IC50 [2]: 24.6 µM
IC50 (A-375 [3]): 5.74 µM

O=C(Nc1ccc2[nH]ncc2c1)c1cccc(NC(=O)c2cccc(Cl)n2)c1
IC50 [1]: 1.05 µM
IC50 (HCT-116): 24.9 µM
IC50 (HT-29): 12.2 µM
IC50 [2]: 27.2 µM
IC50 (A-375 [3]): 8.83 µM

O=C(Nc1cccc(C(=O)Nc2ccc3[nH]ncc3c2)c1)c1ccc(Oc2ccccc2)cc1
IC50 [1]: 5.27 µM
IC50 (HCT-116): 37.4 µM
IC50 (HT-29): 18.5 µM
IC50 [2]: 29.6 µM
IC50 (A-375 [3]): 9.45 µM

O=C(Nc1ccc2[nH]ccc2c1)c1cccc(NC(=O)c2ccccn2)c1
IC50 [1]: 3.52 µM
IC50 (HCT-116): 23.8 µM
IC50 (HT-29): 10.6 µM
IC50 [2]: 17.4 µM
IC50 (A-375 [3]): 5.78 µM

O=C(Nc1cccc(C(=O)Nc2ccc3[nH]ncc3c2)c1)c1cccc(Cl)c1
IC50 [1]: 4.94 µM
IC50 (HCT-116): 26.2 µM
IC50 (HT-29): 20.5 µM
IC50 [2]: 25.5 µM
IC50 (A-375 [3]): 9.87 µM

O=C(Nc1cccc(C(=O)Nc2ccc3[nH]ncc3c2)c1)c1ccc(F)cc1
IC50 [1]: 1.57 µM
IC50 (HCT-116): 36.2 µM
IC50 (HT-29): 12.2 µM
IC50 [2]: 29.2 µM
IC50 (A-375 [3]): 7.15 µM

O=C(Nc1ccc2[nH]ncc2c1)c1cccc(NC(=O)c2ccc(Br)cn2)c1
IC50 [1]: 0.46 µM
IC50 (HCT-116): 22.2 µM
IC50 (HT-29): 9.65 µM
IC50 [2]: 19.6 µM
IC50 (A-375 [3]): 7.58 µM

CNC(=O)c1cc(Oc2ccc(NC(=O)Nc3ccc(Cl)c(C(F)(F)F)c3)cc2)ccn1 [SORAFENIB]
IC50 (HCT-116): 23.3 µM
IC50 (HT-29): 8.44 µM
IC50 [2]: 16.4 µM
IC50 (A-375 [3]): 3.36 µM

O=C(Nc1cccc(C(=O)Nc2ccc3[nH]ccc3c2)c1)c1ccccc1
IC50 [1]: 2.11 µM
IC50 (HCT-116): 21.2 µM
IC50 (HT-29): 10.6 µM
IC50 [2]: 24.6 µM
IC50 (A-375 [3]): 6.49 µM

O=C(Nc1cccc(C(=O)Nc2ccc3[nH]ncc3c2)c1)c1ccc(C(F)(F)F)cc1
Activity (A-375 [4]): 10.1%
IC50 [1]: 0.18 µM
inhibition [5]: Active
Activity (A-375 [6]): 14.6%
inhibition [7]: Dose-dependent effect
IC50 (HCT-116): 18.7 µM
inhibition [8]: Dose-dependent effect
Activity [9]: Not Active
viability at 4 µM (A-375 [10]): 71%
IC50 (HT-29): 4.41 µM
Activity (A-375 [11]): 16.1%
Activity (A-375 [12]): Non-Toxic
Activity (A-375 [13]): 0.652%
viability at 2 µM (A-375 [14]): 73.7%
Activity (A-375 [15]): 8.05%
inhibition [16]: Active
Activity (A-375 [17]): 1.56%
Activity [18]: Not Active
IC50 [2]: 12.8 µM
Activity (A-375 [19]): Dose-dependent effect
Activity (A-375 [20]): 10.7%
Activity (A-375 [21]): Non-Toxic
Activity (A-375 [22]): 12.2%
viability at 1 µM (A-375 [23]): 80.3%
Activity (A-375 [24]): 1.05%
IC50 (A-375 [3]): 1.97 µM

O=C(Nc1cccc(C(=O)Nc2ccc3[nH]ncc3c2)c1)c1ccc(Cl)cc1
IC50 [1]: 3.04 µM
IC50 (HCT-116): 32.5 µM
IC50 (HT-29): 17.9 µM
IC50 [2]: 30.8 µM
IC50 (A-375 [3]): 7.62 µM

O=C(Nc1cccc(C(=O)Nc2ccc3[nH]ccc3c2)c1)c1ccc(Oc2ccccc2)cc1
IC50 [1]: 5.72 µM
IC50 (HCT-116): 35.2 µM
IC50 (HT-29): 21.1 µM
IC50 [2]: 21.6 µM
IC50 (A-375 [3]): 10.5 µM

Cc1cccc(C(=O)Nc2cccc(C(=O)Nc3ccc4[nH]ncc4c3)c2)n1
IC50 [1]: 0.81 µM
IC50 (HCT-116): 25.1 µM
IC50 (HT-29): 11.5 µM
IC50 [2]: 21.3 µM
IC50 (A-375 [3]): 7.46 µM

O=C(Nc1ccc2[nH]ncc2c1)c1cccc(NC(=O)c2ccccn2)c1
IC50 [1]: 4.11 µM
IC50 (HCT-116): 35.9 µM
IC50 (HT-29): 17.2 µM
IC50 [2]: 28.2 µM
IC50 (A-375 [3]): 8.29 µM

O=C(Nc1ccc2[nH]ccc2c1)c1cccc(NC(=O)c2cccc(Cl)n2)c1
IC50 [1]: 6.57 µM
IC50 (HCT-116): 35.5 µM
IC50 (HT-29): 19.6 µM
IC50 [2]: 19.2 µM
IC50 (A-375 [3]): 8.46 µM
